The text below walks through data of ChEMBL document CHEMBL1144198, “Nucleosides and oligonucleotides containing 1,2,3-triazole residues with nucleobase tethers: synthesis via the azide-alkyne 'click' reaction” (Bioorg Med Chem, 2008).

One data set deals with Yellow fever virus. Kind of data set: Antiviral activity against YFV infected in BHK21 cells assessed as inhibition of virus-induced cytopathic effect at 15 uM. The settings on record: BHK-21. Type of data set: functional.
The next data set relates to dengue virus type 2. Kind of data set: Antiviral activity against DENV infected in BHK21 cells assessed as inhibition of virus-induced cytopathic effect at 15 uM. Type of data set: functional. The note with it: BHK-21. The method in brief:
(§1)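 Single test concentration 15 µM of drug in acutely infected BHK cells; inhibition of virus-induced cytopathogenicity read by CPE assay, reported as % inhibition.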

In another data set the test system is West Nile virus. The experiment in a line: Antiviral activity against WNV infected in BHK21 cells assessed as inhibition of virus-induced cytopathic effect at 15 uM. Type of data set: functional. The note with it: BHK-21. The essentials:
as §1

The next data set has as its system Hepatitis C virus. Kind of data set: Antiviral activity against HCV assessed at 15 uM by ELISA. Type of data set: functional, Hepacivirus hominis. The essentials: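 HCV replicon replication in GS4.1 cells, read by ELISA-based replicon assay at a single test concentration of 15 µM of drug; reported as % inhibition.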
Data set [1] in a line: Cytotoxicity against WNV infected BHK21 cells at 15 uM. It counts as cell-based, Mesocricetus auratus. The note with it: hamster, bhk-21, 15 µM. The method in brief: (§2)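 Cellular toxicity measured at a single test concentration of 15 µM of drug in BHK cells run alongside the flavivirus CPE assays; reported as % toxicity.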
Data set [2] can be described thus: Cytotoxicity against DENV infected BHK21 cells at 15 uM. Type of data set: cell-based, Mesocricetus auratus. The settings on record: hamster, bhk-21, 15 µM. The essentials: as §2
Data set [3] can be described thus: Cytotoxicity against YFV infected BHK21 cells at 15 uM. It counts as cell-based, Mesocricetus auratus. The settings on record: hamster, bhk-21, 15 µM.
Data set [4] is described as follows: Cytotoxicity against human GS4.1 cells at 15 uM. It counts as cell-based. The method in brief: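 Cellular toxicity of drug at a single test concentration of 15 µM in GS4.1 (HCV replicon) cells; reported as % toxicity.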

Consider `C#CCn1ccc2c(Cl)ncnc21`, for which the inhibition at 15 µM was -0.25% in the data set with Yellow fever virus, -0.85% with dengue virus type 2, 3.81% with West Nile virus and 69.2% in the data set on Hepatitis C virus. Moreover, the Activity is -9.83% in data set [1], -9.83% in data set [2], -19.45% in data set [3] and 1.84% in data set [4].
Regarding `Nc1ncnc2c1ccn2Cc1cn([C@H]2C[C@H](O)[C@@H](CO)O2)nn1`, the inhibition at 15 µM was 11% in the data set on Yellow fever virus, 3.43% with dengue virus type 2, 2.42% with West Nile virus and -3.8% in the data set with Hepatitis C virus. The Activity in data set [1] was 3.14%; in data set [2] it was 3.14%; in data set [3], 4.48%; in data set [4] it was -3.79%.
Consider `Cc1ccc(C(=O)OC[C@H]2O[C@@H](n3cc(Cn4ccc(N)nc4=O)nn3)C[C@@H]2OC(=O)c2ccc(C)cc2)cc1`, for which the figures for the inhibition at 15 µM with dengue virus type 2, in the data set with West Nile virus and in the data set on Hepatitis C virus were -2.26%, -3.67% and 15.6%, respectively. Moreover, the Activity in data set [1] is recorded as 4.08%; in data set [2] it was 4.08%; in data set [4], -8.12%.
As to `Cc1ccc(C(=O)OC[C@H]2O[C@@H](n3cc(Cn4ccc(=O)[nH]c4=O)nn3)C[C@@H]2OC(=O)c2ccc(C)cc2)cc1`, the inhibition at 15 µM in the data set on dengue virus type 2 was 0.82%; in the data set on West Nile virus, -2.84%; in the data set on Hepatitis C virus, 11.3%. Besides, the values for the Activity in data set [1], in data set [2] and in data set [4] were 3.37%, 3.37% and -4.12%, respectively.
On to `OC[C@H]1O[C@@H](n2cc(Cn3cnc4c3ncn3ccnc43)nn2)C[C@@H]1O`, for which the inhibition at 15 µM was 4.39% in the data set on Yellow fever virus, 2.23% with dengue virus type 2, -2.44% with West Nile virus and 6.07% in the data set with Hepatitis C virus. For the same compound, the Activity is reported as -2.95% in data set [1], -2.95% in data set [2], -11.67% in data set [3] and -2.24% in data set [4].
For the compound `Cc1ccc(C(=O)OC[C@H]2O[C@@H](n3cc(Cn4ccc5c(Cl)nc(N)nc54)nn3)C[C@@H]2OC(=O)c2ccc(C)cc2)cc1`, the figures for the inhibition at 15 µM in the data set on dengue virus type 2, with West Nile virus and with Hepatitis C virus were -2.39%, -1.44% and 32.1%, respectively. Further, the Activity in data set [1] amounted to 0.17%; in data set [2] it was 0.17%; in data set [4], 6.49%.
`Nc1ccn(Cc2cn([C@H]3C[C@H](O)[C@@H](CO)O3)nn2)c(=O)n1`: the inhibition at 15 µM was 7.89% in the data set with Yellow fever virus, 0.95% in the data set on dengue virus type 2, 0.24% in the data set on West Nile virus and 10.1% with Hepatitis C virus. Also, the Activity in data set [1] is 9.41%; in data set [2], 9.41%; in data set [3], -4.62%; in data set [4], -5.59%.
`Nc1nc(Cl)c2ccn(Cc3cn([C@H]4C[C@H](O)[C@@H](CO)O4)nn3)c2n1`: the inhibition at 15 µM with Yellow fever virus turned out to be 13.3%; with dengue virus type 2 it was 2.49%; in the data set on West Nile virus it was 5.71%; in the data set on Hepatitis C virus it was 2.93%. Besides, the Activity in data set [1] is listed as 1.3%; in data set [2], 1.3%; in data set [3], 8.55%; in data set [4], -3.3%.
Take `O=c1ccn(Cc2cn([C@H]3C[C@H](O)[C@@H](CO)O3)nn2)c(=O)[nH]1`: the inhibition at 15 µM in the data set on Yellow fever virus is 4.59%; with dengue virus type 2, 0.75%; with West Nile virus it was -2.67%; with Hepatitis C virus, 0.04%. Also, the Activity in data set [1] is 9.5%; in data set [2] it was 9.5%; in data set [3] it was -4.57%; in data set [4], -5.59%.
On to `C#CCn1ccc(=O)[nH]c1=O`, for which the inhibition at 15 µM with Yellow fever virus is -11.3%; in the data set with dengue virus type 2, -4.6%; in the data set with West Nile virus it was -4.57%; with Hepatitis C virus, 12.1%. For the same compound, the Activity was 2.76% in data set [1], 2.76% in data set [2], 0.08% in data set [3] and -8.85% in data set [4].
Turning to `Nc1ncnc2c1ncn2Cc1cn([C@H]2C[C@H](O)[C@@H](CO)O2)nn1`, the inhibition at 15 µM is 8.36% in the data set on Yellow fever virus, 1.02% in the data set on dengue virus type 2, -0.43% in the data set on West Nile virus and 7.54% in the data set with Hepatitis C virus. Besides, the Activity in data set [1] was 7.85%; in data set [2] it was 7.85%; in data set [3], -2.12%; in data set [4] it was -0.61%.
For `O=C(Nc1ncnc2c1ncn2Cc1cn([C@H]2C[C@H](O)[C@@H](CO)O2)nn1)c1ccccc1`, the inhibition at 15 µM in the data set on Yellow fever virus was 8.76%; in the data set with dengue virus type 2, 1.02%; with West Nile virus it was -1.16%; in the data set with Hepatitis C virus, 9.02%. Besides, the Activity in data set [1] was 5.54%; in data set [2], 5.54%; in data set [3], -2.91%; in data set [4], -3.55%.
On to `Cc1ccc(C(=O)OC[C@H]2O[C@@H](n3cc(Cn4ccc5c(Cl)ncnc54)nn3)C[C@@H]2OC(=O)c2ccc(C)cc2)cc1`, for which the results for the inhibition at 15 µM in the data set with dengue virus type 2, in the data set on West Nile virus and in the data set with Hepatitis C virus were -1.05%, -2.95% and 49.2%, respectively. Moreover, the Activity in data set [1] is 0.31%; in data set [2], 0.31%; in data set [4], 20.77%.
As for `C#CCn1cnc2c(N)ncnc21`, the inhibition at 15 µM in the data set with Yellow fever virus is -2.81%; in the data set on dengue virus type 2 it was -3.4%; in the data set with West Nile virus, -1.77%; in the data set with Hepatitis C virus it was 2.99%. Moreover, the Activity in data set [1] is given as 3.8%; in data set [2], 3.8%; in data set [3], -7.46%; in data set [4] it was -10.4%.
